The values below come from ChEMBL document CHEMBL1132324, “Structure-activity relationships in 1,4-benzodioxan-related compounds. 6. Role of the dioxane unit on selectivity for alpha(1)-adrenoreceptor subtypes” (J Med Chem, 1999).

Assay [1] has as its target T1, Alpha-1A adrenergic receptor (Rattus norvegicus) (UniProt P43140).
T1 sequence (whole entry): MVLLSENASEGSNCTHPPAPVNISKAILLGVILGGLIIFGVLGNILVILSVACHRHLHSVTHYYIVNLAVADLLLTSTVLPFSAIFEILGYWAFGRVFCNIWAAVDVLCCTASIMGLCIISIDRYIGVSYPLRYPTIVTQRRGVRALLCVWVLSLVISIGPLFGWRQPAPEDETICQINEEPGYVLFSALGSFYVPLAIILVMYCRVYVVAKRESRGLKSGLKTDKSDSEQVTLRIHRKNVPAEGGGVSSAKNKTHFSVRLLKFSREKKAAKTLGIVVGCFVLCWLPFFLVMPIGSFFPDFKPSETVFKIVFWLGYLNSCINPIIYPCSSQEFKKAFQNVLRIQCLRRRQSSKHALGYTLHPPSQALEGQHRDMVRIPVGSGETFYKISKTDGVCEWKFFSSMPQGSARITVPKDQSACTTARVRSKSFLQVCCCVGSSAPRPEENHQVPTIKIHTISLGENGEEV
In words: Antagonist affinity was expressed as apparent pKb at alpha-1 adrenoceptors on isolated rat prostatic vas deferens (Alpha-1A adrenergic receptor). Format: functional, tissue-based. The gist of the method:
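Rat prostatic vas deferens in Tyrode with 0.1 μM cocaine. Equilibrated 60 min, primed twice with 10 μM noradrenaline, then a control cumulative (–)-noradrenaline curve recorded isometrically. Antagonist equilibrated 30 min before a repeat curve. Apparent pKb = log(DR−1) − log[B], with DR as the ratio of agonist EC50 with/without antagonist. 2–3 antagonist concentrations, each tested four times.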

For assay [2], the target named is T2, Alpha-1D adrenergic receptor (Homo sapiens) (UniProt P25100).
T2 sequence (whole entry): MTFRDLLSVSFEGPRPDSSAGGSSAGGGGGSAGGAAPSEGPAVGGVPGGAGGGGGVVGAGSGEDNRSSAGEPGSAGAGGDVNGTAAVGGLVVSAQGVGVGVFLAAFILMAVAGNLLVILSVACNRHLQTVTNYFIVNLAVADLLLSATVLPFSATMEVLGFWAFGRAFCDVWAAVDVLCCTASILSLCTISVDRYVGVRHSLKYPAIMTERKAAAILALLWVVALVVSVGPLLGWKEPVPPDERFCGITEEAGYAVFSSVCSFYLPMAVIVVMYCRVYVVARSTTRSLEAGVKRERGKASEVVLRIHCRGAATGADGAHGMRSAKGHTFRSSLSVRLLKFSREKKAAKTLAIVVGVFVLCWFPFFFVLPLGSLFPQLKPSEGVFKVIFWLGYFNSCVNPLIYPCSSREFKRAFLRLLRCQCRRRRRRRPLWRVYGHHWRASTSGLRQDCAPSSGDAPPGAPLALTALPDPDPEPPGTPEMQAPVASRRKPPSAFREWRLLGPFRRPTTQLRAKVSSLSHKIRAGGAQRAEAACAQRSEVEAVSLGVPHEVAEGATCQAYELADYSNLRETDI
The experiment in a line: The binding affinity was evaluated on cloned human alpha-1D adrenergic receptor expressed in chinese hamster ovary(CHO) cells by using [3H]prazosin as radioligand. The class given is cell-based. Put shortly:
(§1)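 Membranes (30 μg protein) from CHO cells stably expressing each human α1 subtype, in 50 mM Tris-HCl pH 7.4. Incubated with 0.1–0.4 nM [3H]prazosin for 30 min at 25 °C, competitor 1 pM–10 μM. Nonspecific binding with 10 μM phentolamine. Ki by Cheng-Prusoff. 2–3 experiments in triplicate.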

In assay [3] the target is T3, Alpha-1A adrenergic receptor (Homo sapiens) (UniProt P35348).
T3 sequence (whole entry): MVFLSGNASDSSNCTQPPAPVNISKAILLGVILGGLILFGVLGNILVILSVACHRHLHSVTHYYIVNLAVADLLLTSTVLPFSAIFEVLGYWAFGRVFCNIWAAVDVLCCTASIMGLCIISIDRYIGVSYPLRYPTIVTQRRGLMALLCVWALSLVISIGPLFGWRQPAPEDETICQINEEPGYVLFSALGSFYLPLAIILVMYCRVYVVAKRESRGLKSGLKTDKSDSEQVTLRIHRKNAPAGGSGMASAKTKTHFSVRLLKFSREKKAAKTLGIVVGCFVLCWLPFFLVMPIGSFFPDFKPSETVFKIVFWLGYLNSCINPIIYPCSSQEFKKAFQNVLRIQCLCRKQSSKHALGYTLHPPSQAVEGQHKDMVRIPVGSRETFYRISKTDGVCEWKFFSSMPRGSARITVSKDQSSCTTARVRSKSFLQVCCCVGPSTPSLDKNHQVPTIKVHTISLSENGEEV
The experiment in a line: The binding affinity was evaluated on cloned human alpha-1A adrenergic receptor expressed in chinese hamster ovary(CHO) cells by using [3H]prazosin as radioligand. The class given is cell-based. Put shortly: as §1

Molecules are shown by their SMILES.

As for `COc1cccc(OC)c1OCCNCC1C(=O)c2ccccc2OC1c1ccccc1` (stereo not drawn), the pKb (in general, the Kb on a negative log10 scale, so that one unit is a factor of ten) in assay [1] turned out to be 7.88. Also, the pKi (as a rule, the Ki on a negative log10 scale, so that one unit is a factor of ten) in assay [2] was 7.93; in assay [3], 9.22.
